The chains are these.
B1: tRNA (parent)
chain: GUUCCGUUGGCGUAAUGGUAACGCGUCUCCCUCCUAAGGAGAAGACUGCGGGUUCGAGUCCCGUACGGAACG

Variants at the floor of the assay were thinned out. Some results are limits rather than exact numbers.

This data set covers variants of B1. The data set can be described thus: yeast fitness relative to wild type (ratio to wild type); higher = fitter; tRNA-Arg(CCU), competitive growth, 37 C, YPD. The procedure, abridged:
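Gene amplicons from the start population and from each of six end populations were read by 100-nucleotide paired-end sequencing. Those end populations came from pooled Saccharomyces cerevisiae strains carrying tRNA-Arg(CCU) gene variants at the native locus, competed in YPD at 37°C for 24 hours. Fitness relative to wild type was worked out from changes in genotype frequencies. Genotypes needed ≥ 100 starting reads, and estimates < 0.5 were set to 0.5.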
With A43U G58U, the yeast fitness amounted to 0.694.

On to A45C A57G A70C, for which the yeast fitness was found to be 0.764.

Take A43G G63A A69U: the yeast fitness came out at 0.812.

For the variant A43G A57U, the yeast fitness came to 0.623.

On to A43U C49A C66U A70U, for which the yeast fitness came to 0.529.

On to A43U C60A, for which the yeast fitness worked out at 0.59.

With A45C A70G, the yeast fitness worked out at 0.957.

As to A43G G56C, the yeast fitness is 0.766.

In the case of A43C U53C C66U A70C, the yeast fitness is no more than 0.5.

In the case of G44A G67A, the yeast fitness stood at 0.887.

Regarding G44A G67C, the yeast fitness turned out to be 0.71.

On to A43U C46A G63A, for which the yeast fitness stood at 0.689.

For the variant G44C C49U U59G, the yeast fitness was no more than 0.5.

Take G44A U47G C49G U54G: the yeast fitness is no more than 0.5.

A43G G44A C46A: the yeast fitness amounted to 0.976.

As for A43U C62U G63A, the yeast fitness turned out to be 0.823.

A45C G63C U64C: the yeast fitness is no more than 0.5.

For the variant G44U A45U G63C, the yeast fitness is no more than 0.5.

Take A43G A45U C46U A70U: the yeast fitness is no more than 0.5.

For A45C G68A, the yeast fitness came out at 0.838.

Turning to A45C G68U, the yeast fitness was 0.739.

With G44C A45G G56A, the yeast fitness turned out to be 1.01.

In the case of A43U C61A A65U, the yeast fitness was no more than 0.5.

For the variant G44C G51A G58C U59A, the yeast fitness is no more than 0.5.

For A43G G50A, the yeast fitness was found to be 0.864.

Consider A43C U53A U54C, for which the yeast fitness turned out to be 0.583.

For A45C G58U, the yeast fitness was 0.675.

G44C C55G A69U: the yeast fitness is 0.746.

Turning to A43G A69U, the yeast fitness came to 1.04.

With G44A A45C U53A C55A U59C C62U, the yeast fitness is no more than 0.5.

On to G44C C62G, for which the yeast fitness came out at 0.644.

Turning to G44C C62A, the yeast fitness stood at 0.738.

Turning to G44A G56C A57U, the yeast fitness worked out at 0.596.

Take A45C C60U: the yeast fitness came to 0.752.

Take A43G C60U C62U: the yeast fitness worked out at 0.536.

For the variant A45C U47A U53C, the yeast fitness was no more than 0.5.

As for A45C C55G C61U, the yeast fitness is no more than 0.5.

For A43U C46U, the yeast fitness turned out to be 0.952.

G44C C62A C66U: the yeast fitness was no more than 0.5.

On to G44A A70C, for which the yeast fitness was 0.837.

On to G44A A70G, for which the yeast fitness was found to be 0.919.

For G44A A70U, the yeast fitness came out at 1.03.

For the variant A43G U53C C55U C62U, the yeast fitness is no more than 0.5.

A43G G58A C61G: the yeast fitness is no more than 0.5.

As for A43G G67U, the yeast fitness was determined as 0.85.

For the variant A43G G67A, the yeast fitness was 0.864.

With G44C A45U, the yeast fitness amounted to 0.905.

In the case of G44C A45C, the yeast fitness amounted to 0.97.

As for G44A G58U A69C, the yeast fitness was no more than 0.5.

Take G44A U59C: the yeast fitness turned out to be 0.799.

G44A U59A: the yeast fitness worked out at 0.601.

Consider A43G G51C A69U, for which the yeast fitness is no more than 0.5.

As to A43G C49U A69C, the yeast fitness was found to be 0.6.

On to G44C G56A, for which the yeast fitness stood at 0.795.

In the case of G44C A70G, the yeast fitness worked out at 0.954.

With G44C C46G C55U G63A, the yeast fitness was no more than 0.5.

In the case of G44C C55G, the yeast fitness was found to be 0.596.

G44C C55A: the yeast fitness came to 0.548.

On to A43G A45U A69U, for which the yeast fitness amounted to 0.771.

Regarding A43U A69G, the yeast fitness was found to be 0.886.

Consider A43U A69C, for which the yeast fitness was determined as 0.986.

Regarding A43G U53A, the yeast fitness is 0.657.

With G44A C46A G52A C66U, the yeast fitness turned out to be 0.62.

A45C U47G A57G: the yeast fitness came to 0.605.

Consider G44U A45C G50C, for which the yeast fitness was no more than 0.5.

Take A45C G63C C66U: the yeast fitness was no more than 0.5.

In the case of A43U C46G A57G U64A A70G, the yeast fitness is no more than 0.5.

Take G44C A57C: the yeast fitness was determined as 0.568.

As to G44C A57G, the yeast fitness stood at 0.895.

Regarding A45C A57C G68C, the yeast fitness was 0.517.

For G44C C55G A65G, the yeast fitness was found to be 0.555.

As to A45C C55A, the yeast fitness came out at 0.562.

Take A43G G48A G50A G51A C62U: the yeast fitness is no more than 0.5.

On to A43U U47C C55A A65U A70G, for which the yeast fitness is no more than 0.5.

For G44C U59A, the yeast fitness was 0.581.

On to G44C U59C, for which the yeast fitness is 0.791.

On to G44A A45U C62G, for which the yeast fitness is no more than 0.5.

Regarding A43G C66U G68A, the yeast fitness was 0.585.

For A43G C60U A65G, the yeast fitness was 0.535.

On to A45C U59C, for which the yeast fitness was determined as 0.874.

Take A45C C66U: the yeast fitness is 0.786.

A45C C66A: the yeast fitness was found to be 0.665.

Regarding A43U C66U, the yeast fitness came out at 0.829.

With G44A A45C C49G A69C, the yeast fitness worked out at 0.698.

Consider A45C C55U A69U, for which the yeast fitness is 0.753.

With A43U G48C C60G G63A, the yeast fitness was no more than 0.5.

In the case of A45C C62G A65C, the yeast fitness stood at 0.554.

As for A43G G51A C61U C62G, the yeast fitness is no more than 0.5.

A43U C55A G68C A69U: the yeast fitness was no more than 0.5.

In the case of G44C C62U G63A, the yeast fitness is no more than 0.5.

As to G44U C49G, the yeast fitness came to 0.654.

On to A43G C55U C61A, for which the yeast fitness is no more than 0.5.

Regarding A45C C61G, the yeast fitness was found to be 0.591.

Take A45C G52A: the yeast fitness amounted to 0.731.

Take A43G C55G: the yeast fitness amounted to 0.684.

Consider A43G C46G U53C G56C, for which the yeast fitness is no more than 0.5.

Regarding A43G G52C C55A C61A, the yeast fitness was no more than 0.5.

In the case of A43G A45U G67U, the yeast fitness is 0.682.

As for A45C G50A A65C, the yeast fitness was found to be 0.634.

Regarding G44A G67A A70G, the yeast fitness came out at 0.688.

For the variant A45C G51A, the yeast fitness stood at 0.919.

On to G44C C62U A69C, for which the yeast fitness was 0.696.

In the case of A45C C46U U64C, the yeast fitness was determined as 0.79.

Turning to G44A C46U A70C, the yeast fitness worked out at 0.809.

Turning to A43U C62U A70C, the yeast fitness is 0.637.

Regarding A43U U47G U53G, the yeast fitness turned out to be 0.519.

A43U G56A G63A: the yeast fitness amounted to 0.773.

Regarding A45C A69C, the yeast fitness amounted to 0.744.

For the variant A45C A69G, the yeast fitness amounted to 1.06.

As to G44C U64G, the yeast fitness came to 0.653.

Take G44C U64C: the yeast fitness worked out at 0.858.

For A43G, the yeast fitness came to 0.991.

With A43U, the yeast fitness was 0.988.

In the case of A43G U47G C55G, the yeast fitness amounted to 0.636.

In the case of A43U A65C G68U, the yeast fitness came out at 0.527.

Regarding A43U C61G C62A, the yeast fitness turned out to be 0.581.

Regarding A43U G48C C60G, the yeast fitness is no more than 0.5.

Take G44C G48A G51A: the yeast fitness was determined as 0.985.

Take A45G A57G: the yeast fitness stood at 0.943.

As to A43G C55A A69U, the yeast fitness is 0.633.

In the case of A43U G48A G56C A57U, the yeast fitness turned out to be 0.693.

As to G44U C55G, the yeast fitness was no more than 0.5.

Consider A43G G52A A69U A70C, for which the yeast fitness is no more than 0.5.

Regarding A45C C46A, the yeast fitness came out at 0.991.

For the variant A45C C46G, the yeast fitness came to 1.01.

As to A45G A65U, the yeast fitness was 0.911.

Regarding A45G A65C, the yeast fitness worked out at 0.868.

Regarding G44A C49U A69C, the yeast fitness was 0.752.

For A43U A69C A70C, the yeast fitness was 0.601.

Regarding A43U A57U, the yeast fitness amounted to 0.761.

With A43U A57G, the yeast fitness was 1.01.

Regarding A43U U59A C61A, the yeast fitness was determined as 0.629.

On to A43G U59A, for which the yeast fitness is 0.797.

Turning to A43G G44C C66U, the yeast fitness was 0.57.

G44C U53C: the yeast fitness was 0.797.

As to G44C C61A C62U C66U, the yeast fitness is no more than 0.5.

As for A43U G50C C60A, the yeast fitness was no more than 0.5.

In the case of A45C C49U A70C, the yeast fitness came to 0.813.

With A43G G44A C46A G67A, the yeast fitness was found to be 0.59.

Turning to A45C C55U G67C, the yeast fitness was no more than 0.5.

As for A45C G50C G51C C55U G67C, the yeast fitness was no more than 0.5.

On to A43U C60G U64A, for which the yeast fitness amounted to 0.679.

On to A45C U47C A57C G68C, for which the yeast fitness is no more than 0.5.

As to G44A U54A, the yeast fitness was 0.61.

Consider A43U U47C, for which the yeast fitness stood at 0.899.

As to A45C A57G, the yeast fitness was 0.858.

On to A43G A57C C60G, for which the yeast fitness is no more than 0.5.

Regarding G44A C46U G58C, the yeast fitness turned out to be 1.08.

In the case of A45C G48A C55A, the yeast fitness was determined as 0.544.

Take A43U A45C G67C: the yeast fitness is no more than 0.5.

Take A43G C60U C62U G67A A70C: the yeast fitness was 0.576.

On to G44C G67U, for which the yeast fitness was 0.855.

For the variant G44C G67A, the yeast fitness came out at 0.722.

A43U C55G: the yeast fitness stood at 0.537.

Regarding A43U C46A G48C, the yeast fitness came to 0.631.

Consider A43G A57C G58A A65U, for which the yeast fitness was no more than 0.5.

As for A43U C55A C66U, the yeast fitness was 0.6.

With A45C C49U, the yeast fitness was determined as 0.978.

For A45C C49G, the yeast fitness amounted to 0.721.

With A45C C49A, the yeast fitness turned out to be 0.603.

As to A43U U59G, the yeast fitness came to 0.81.

On to A43U G50A G68A, for which the yeast fitness is no more than 0.5.

Turning to A45C C62G, the yeast fitness turned out to be 0.718.

For A45C C62A, the yeast fitness amounted to 0.622.

In the case of A43U A70C, the yeast fitness stood at 0.898.

A43U A70G: the yeast fitness turned out to be 0.937.

As for G44C G52C C66G, the yeast fitness was no more than 0.5.
